Rows were chosen to be rich in hits. Some 27% of all compounds tested hit in one or more screens of this group.
CYP2C19 inh: inhibitors of human CYP2C19; CYP2C19 Supersomes, luciferin-H EGE luminescence, 30 min; inhibition, % at 5 µM; hit rate 21% among 96,000; P33261;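 active = CYP2C19 inhibition above a set limit at 5 µM in the primary screen, cut at about 50% in these data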;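 note: plate controls were negative control wells for no effect and 2.5 mM tranylcypromine positive control for full effect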
Target sequence (P33261 whole entry, looked up): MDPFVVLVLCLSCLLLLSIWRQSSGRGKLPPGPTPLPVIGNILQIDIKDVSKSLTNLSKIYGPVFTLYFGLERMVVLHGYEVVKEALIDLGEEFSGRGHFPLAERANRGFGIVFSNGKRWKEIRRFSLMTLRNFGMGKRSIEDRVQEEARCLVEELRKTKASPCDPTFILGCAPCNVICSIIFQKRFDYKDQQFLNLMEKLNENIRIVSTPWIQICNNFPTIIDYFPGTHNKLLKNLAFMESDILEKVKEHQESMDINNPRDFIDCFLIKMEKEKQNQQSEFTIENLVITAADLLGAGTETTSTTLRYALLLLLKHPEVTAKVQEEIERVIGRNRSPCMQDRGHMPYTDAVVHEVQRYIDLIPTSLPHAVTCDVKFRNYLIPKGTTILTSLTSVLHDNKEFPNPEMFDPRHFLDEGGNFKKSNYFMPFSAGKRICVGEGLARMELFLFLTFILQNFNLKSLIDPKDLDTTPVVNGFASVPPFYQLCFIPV
CYP2C9 activ: CYP2C9 (human) activation. hit rate 1.4% among 96,000. AID 1024. activation factor at 5 µM. recombinant CYP2C9, luciferin-H conversion, luminescence; active compounds read high; factor 1 = untreated enzyme, 0 = blocked. P11712;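 active = activation factor of 2 or more for CYP2C9 at a 5 µM dose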;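 note: 0 = sulfaphenazole-blocked wells and 1 = vehicle-only wells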
CYP2C19 activ: activators of human cytochrome P450 2C19; recombinant CYP2C19, luciferin-H EGE luminescence; active compounds read high; 0 = fully inhibited enzyme, 1 = untreated enzyme; activation factor at 5 µM; 96,000 tested, under 10 active;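 active = activation factor of at least 2 at 5 µM in the primary screen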;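 note: 0 = wells with 2.5 mM tranylcypromine and 1 = vehicle-only wells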
CYP2C9 inh: inhibitors of human CYP2C9; hit rate 20% among 96,000; CYP2C9 Supersomes, luciferin-H conversion, luminescence; AID 777; P11712; inhibition, % at 5 µM;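 active = blocking of liver enzyme CYP2C9 beyond about 50% at 5 µM, limit read from the data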
Cav3 T inh: inhibitors of human Cav3.2 T-type calcium channel | hit rate 4% among 100,000 | O95180 | B-score at 10 µM | Cav3.2-expressing cells, Fluo-4 calcium fluorescence FDSS; active compounds read low;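 active = single-dose well whose peak fluorescence ratio is a statistical outlier from its plate by either plate-standardised score or position-corrected B-score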
HIV Rev-RRE inh: disrupts HIV-1 Rev binding to RRE RNA | P05866 | Rev peptide-RRE RNA binding, FRET | inhibition, % at 8 µM | hit rate 0.79% among 97,000 | AID 704;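 active = inhibition above the screen-wide mean plus 3 SD, cut at about 35% in these data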;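 note: 0% = median DMSO wells and 100% = median Neomycin B control wells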
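System: Cy5-labelled duplex RRE RNA binding fluorescein-labelled HIV Rev peptide; Signal: fluorescein-to-Cy5 FRET, 480 nm excitation; Also added: labelled Rev peptide; Compound: one concentration, 8 µM nominal; Buffer or medium: HEPES pH 7.5 salt buffer with EDTA; Read-out: % inhibition of FRET ratio versus controls; Schedule: 5 min preincubation and 15 min binding, 25 °C.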
An asterisk follows results filed as active; / = no result shown.

SMILES | CYP2C19 inh | CYP2C9 activ | CYP2C19 activ | CYP2C9 inh | Cav3 T inh | HIV Rev-RRE inh
CCOC(=O)N1CCN(C(=O)CSCC(=O)Nc2nc(-c3ccc(Cl)s3)cs2)CC1 | / | / | / | / | -2.9 | 5
CC1CCN(c2ccc(C(=O)NCCc3ccccc3)cn2)CC1 | 11 | 0.3 | 0.9 | 67* | -2 | /
Cc1nc2c(C(=O)O)cnn2c(C)c1Cc1ccccc1F | -9 | 1.2 | 1.1 | -19 | 0.79 | /
CC(=O)OC(/C(O)=C(\C#N)c1nc2ccccc2[nH]1)c1ccccc1 (configuration not stated) | 34 | 0.3 | 0.7 | 66* | 0.34 | 3
COC(=O)c1c(C)[nH]c(C(=O)COC(=O)Cc2ccc3c(c2)OCCO3)c1C | 20 | 0.2 | 0.8 | 81* | -2 | 14
CC(C)Cn1c(CN2CCCCC2C)nc2c1c(=O)n(C)c(=O)n2C (configuration not stated) | 8 | 0.9 | 0.9 | 12 | -0.17 | -1
O=C(NCc1ccncc1)C(F)(F)C(F)(F)C(=O)NCc1ccncc1 | 46 | 0.1 | 0.5 | 93* | -0.18 | 4
Cc1nn(-c2cccc(Cl)c2)c2nc(-c3ccco3)cc(C(=O)O)c12 | -5 | 0.1 | 1.1 | 90* | -0.67 | 3
Cc1cc(=O)[nH]c(SCc2cccc(Br)c2)n1 | 33 | 0.3 | 0.7 | 74* | -1.2 | 5
CCN(CC)c1nc2ccccc2c(N)c1-c1ccccc1 | 37 | 0.6 | 0.6 | 36 | -2.4 | 5
Nn1c(Cc2cccc3ccccc23)nnc1SCn1nnc2ccccc2c1=O | 4 | 1.1 | 1 | -13 | 0.014 | 3
CCOC(=O)C1=C(c2ccccc2)OC(N)=C(C#N)C1c1ccc(Cl)s1 (configuration not stated) | 34 | 0.8 | 0.7 | 22 | -1.7 | 10
Cc1cc(C)n2nc(C(=O)OCCOc3cccc(Br)c3)nc2n1 | 19 | 0.9 | 0.8 | 11 | 0.26 | /
CC1CC(C)CN(C(=O)c2ccc3c(=O)n(Cc4ccc5c(c4)OCO5)c(=S)[nH]c3c2)C1 (configuration not stated) | 48 | 0.5 | 0.5 | 49 | -4.5 | 0
CN1c2ccccc2C(C)(C)C12C=Nc1c(cc(N3CCOCC3)c3ccccc13)O2 (configuration not stated) | 30 | 0.3 | 0.7 | 70* | -2.3 | 10
COc1cccc(C2Nc3cc(Cl)c(S(N)(=O)=O)cc3S(=O)(=O)N2)c1 (configuration not stated) | -17 | 0.9 | 1.2 | 14 | -0.091 | 2
COC(=O)COc1ccc(S(=O)(=O)N2CCc3ccccc3C2)cc1C | 79* | 2.1* | 0.2 | -109 | / | 19
Cc1ccc(C(=O)N2CCN(Cc3ccc4c(c3)OCO4)CC2)o1 | 50 | 0.6 | 0.5 | 42 | -0.41 | 0
CCOc1ccccc1Cn1c(=O)oc2ccc(C)cc21 | / | / | / | / | -4.7* | 15
C=CCS/C(=N\n1cnc2ccccc2c1=O)N(CC)CC | 96* | 0.4 | 0 | 63* | 0.73 | 5
CC(C)(C)c1ccc(OC(=O)Cn2c(C(F)(F)F)nc3ccccc32)cc1 | 9 | 0.8 | 0.9 | 16 | / | 10
O=C(CCCN1C(=O)c2ccccc2C1=O)Nc1ccccn1 | / | / | / | / | -3.1 | 1
COC(=O)CNC(c1ccccc1)c1cc(C)ccc1NC(=O)CNC(=O)OCc1ccccc1 (configuration not stated) | 82* | 0.1 | 0.2 | 94* | -7.2* | 2
Cc1occc1C(=O)Nc1cccc(C(=O)NCc2ccccc2)c1 | 68* | 0.1 | 0.3 | 93* | -3.8* | 2
CC(Sc1nnnn1-c1ccccc1)C(=O)Nc1ccc(Cl)cn1 (configuration not stated) | 87* | 0.2 | 0.1 | 80* | -5.1* | 7
SMILES | CYP2C19 inh | CYP2C9 activ | CYP2C19 activ | CYP2C9 inh | Cav3 T inh | HIV Rev-RRE inh
CCCCCCCCC(=O)NC(NC(=S)N1CCOCC1)C(Cl)(Cl)Cl (configuration not stated) | / | / | / | / | -4.2* | -1
COc1cccc(CNC(=O)C2CCN(c3cnccn3)CC2)c1 | / | / | / | / | 0.29 | 5
CCCc1cc(C(=O)O)c2ccccc2n1 | -14 | 1 | 1.1 | -5 | 0.37 | 4
O=C(C1=C[C@H](c2coc3ccccc3c2=O)C[C@H](OCCCCO)O1)N1CCOCC1 | / | / | / | / | -1.5 | /
COc1ccc(-c2noc(CCC(=O)NCc3cccnc3)n2)cc1OC | 19 | 0.5 | 0.8 | 54* | 1.3 | /
CC[C@H](C)/C=C(C)/C=C/C1=CC2=CC(=O)[C@]3(C)OC(=O)[C@@H](C(C)=O)[C@@H]3C2=CO1 | / | / | / | / | -4* | /
